The text below walks through data of ChEMBL document CHEMBL1147875, “Novel 1-oxyl-2-substitutedphenyl-4,4,5,5-tetramethylimidazolines: synthesis, selectively analgesic action, and QSAR analysis” (2007).

Assay [1] concerns Mus musculus. Description: Analgesic activity in ICR mouse assessed as pain threshold variation at 0.0013 mmol/kg, ip after 150 mins by tail flick test. It is filed as functional, organism-based. An outline of the steps:
(§1)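 Male ICR mice (25 2 g), 12/12 light/dark cycle, 21 2 °C, acclimated one day. Single ip injection in 0.2 ml saline with 0.01 ml DMSO and 0.02 ml Tween 80. Tail-flick pain threshold measured before dosing (BPT) and at 30 min intervals for 150 min. PTV = (post-dose threshold − BPT)/BPT, averaged per animal. Saline controls; ANOVA, p < 0.05.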

Assay [2] deals with Mus musculus. Description: Effect on bleeding time in ICR mouse tail at 1.3 mmol/kg, ip after 15 mins. It is filed as functional. An outline of the steps: (§2)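 Mice given 1.30 mmol/kg body weight. Tail bleeding time measured before dosing and at 5, 15, 30 and 60 min after dosing. Saline as vehicle control.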
In assay [3] the test system is Aorta. Description: Vasorelaxant activity in rat aortic strips assessed as inhibition of noradrenaline-induced vasoconstriction at 20 umol/l. Set-up: scale not given: the % may be the effect or the level left. The class given is functional.
Assay [4] deals with Mus musculus. Description: Analgesic activity in ICR mouse assessed as pain threshold variation at 0.13 mmol/kg, ip after 120 mins by tail flick test. It is filed as functional. An outline of the steps:
as §1

The test system of assay [5] is Mus musculus. Description: Analgesic activity in ICR mouse assessed as pain threshold variation at 0.013 mmol/kg, ip after 90 mins by tail flick test. The class given is functional, organism-based. The gist of the method:
as §1

For assay [6], the system named is Mus musculus. Description: Effect on bleeding time in ICR mouse tail at 1.3 mmol/kg, ip after 5 mins. It is filed as functional. An outline of the steps: as §2
Assay [7] relates to Mus musculus. Description: Analgesic activity in ICR mouse assessed as pain threshold variation at 0.013 mmol/kg, ip after 150 mins by tail flick test. The class given is functional, organism-based. An outline of the steps: as §1
On the technique in general: In hot-plate and tail-flick tests a longer latency is read as antinociception.

Assay [8] concerns Mus musculus. Description: Analgesic activity in ICR mouse assessed as pain threshold variation at 0.013 mmol/kg, ip after 60 mins by tail flick test. The class given is functional, organism-based. An outline of the steps: as §1
The subject of assay [9] is Mus musculus. Description: Effect on bleeding time in ICR mouse tail at 1.3 mmol/kg, ip after 60 mins. The class given is functional. An outline of the steps:
as §2

Assay [10] deals with Mus musculus. Description: Analgesic activity in ICR mouse assessed as pain threshold variation at 0.0013 mmol/kg, ip after 30 mins by tail flick test. It is filed as functional, organism-based. The gist of the method: as §1
Assay [11] concerns Aorta. Description: Vasorelaxant activity in rat aortic strips assessed as inhibition of noradrenaline-induced vasoconstriction at 100 umol/l. The class given is functional. Set-up: scale not given: the % may be the effect or the level left.
The subject of assay [12] is Mus musculus. Description: Analgesic activity in ICR mouse assessed as pain threshold variation at 0.13 mmol/kg, ip after 150 mins by tail flick test. The class given is functional. An outline of the steps:
as §1

The subject of assay [13] is Mus musculus. Description: Analgesic activity in ICR mouse assessed as pain threshold variation at 0.0013 mmol/kg, ip after 120 mins by tail flick test. The class given is functional, organism-based. An outline of the steps: as §1
The test system of assay [14] is Mus musculus. Description: Analgesic activity in ICR mouse assessed as pain threshold variation at 0.13 mmol/kg, ip after 90 mins by tail flick test. It is filed as functional. An outline of the steps: as §1
For assay [15], the system named is Aorta. Description: Vasorelaxant activity in rat aortic strips assessed as inhibition of noradrenaline-induced vasoconstriction at 500 umol/l. Set-up: scale not given: the % may be the effect or the level left. It is filed as functional.
The subject of assay [16] is Mus musculus. Description: Analgesic activity in ICR mouse assessed as pain threshold variation at 0.0013 mmol/kg, ip after 90 mins by tail flick test. The class given is functional, organism-based. The gist of the method:
as §1

Assay [17] relates to Mus musculus. Description: Analgesic activity in ICR mouse assessed as pain threshold variation at 0.13 mmol/kg, ip after 30 mins by tail flick test. The class given is functional. An outline of the steps: as §1
For assay [18], the system named is Mus musculus. Description: Analgesic activity in ICR mouse assessed as pain threshold variation at 0.013 mmol/kg, ip after 120 mins by tail flick test. The class given is functional, organism-based. The gist of the method:
as §1

The subject of assay [19] is Mus musculus. Description: Analgesic activity in ICR mouse assessed as pain threshold variation at 0.0013 mmol/kg, ip after 60 mins by tail flick test. It is filed as functional, organism-based. An outline of the steps:
as §1

Assay [20] has as its system Mus musculus. Description: Effect on bleeding time in ICR mouse tail at 1.3 mmol/kg, ip after 30 mins. The class given is functional. An outline of the steps: as §2
The subject of assay [21] is Mus musculus. Description: Analgesic activity in ICR mouse assessed as pain threshold variation at 0.13 mmol/kg, ip after 60 mins by tail flick test. The class given is functional. An outline of the steps: as §1
For assay [22], the system named is Mus musculus. Description: Analgesic activity in ICR mouse assessed as pain threshold variation at 0.013 mmol/kg, ip after 30 mins by tail flick test. It is filed as functional, organism-based. An outline of the steps: as §1

Turning to `CC1(C)N=C(c2cccc(O)c2)N([O])C1(C)C`, the Activity in assay [1] amounted to 33.5; in assay [3], 7.06%; in assay [4], 72.7; in assay [5], 42.8; in assay [7] it was 52.1; in assay [8], 37.8. The Activity in assay [10] was 24.2; in assay [11] it was 23%; in assay [12], 70.8; in [13], 35.2; in assay [14], 54; in assay [15], 35.7%. Also, the Activity turned out to be 30.7 in [16]; 49.6 in assay [17]; 59.9 in assay [18]; 25.6 in [19]; 50.3 in [21]; 35.7 in assay [22]. The TIME stood at 0.0326 h in [2], 0.033 h in [6], 0.0326 h in assay [9] and 0.0331 h in assay [20].

With `CC1(C)N=C(c2ccccc2F)N([O])C1(C)C`, the Activity in [1] was determined as 44.5; in [3] it was 5%; in assay [4] it was 62; in assay [5], 50.7; in assay [7], 64.5; in assay [8], 51.3. Besides, the Activity in [10] was 31.3; in assay [11], 14.9%; in [12], 86.8; in assay [13] it was 30.4; in [14], 63.3; in assay [15] it was 23.4%. The Activity came out at 31.8 in [16]; 62.2 in assay [17]; 49.8 in assay [18]; 33.5 in assay [19]; 67.8 in [21]; 49.3 in assay [22]. In addition, the TIME in [2] stood at 0.0329 h; in assay [6], 0.0331 h; in assay [9] it was 0.0326 h; in [20], 0.0328 h.

`COc1ccc(C2=NC(C)(C)C(C)(C)N2[O])cc1`: the Activity in [1] turned out to be 22.6; in assay [3], 6.88%; in assay [4], 68.7; in assay [5] it was 82.5; in assay [7] it was 34.4; in assay [8], 89.7. Further, the Activity amounted to 14.9 in [10]; 23.1% in [11]; 53 in [12]; 38.4 in assay [13]; 99.3 in assay [14]; 35.1% in assay [15]. For the same molecule, the Activity in assay [16] amounted to 50.5; in assay [17], 35.3; in [18] it was 50.2; in assay [19], 55.2; in assay [21] it was 103; in assay [22] it was 25. For the same molecule, the TIME was determined as 0.0324 h in assay [2], 0.0327 h in assay [6], 0.0331 h in [9] and 0.0331 h in assay [20].
